From ChEMBL document CHEMBL1133105, “Antimalarial, antitrypanosomal, and antileishmanial activities and cytotoxicity of bis(9-amino-6-chloro-2-methoxyacridines): influence of the linker” (J Med Chem, 2000) come the findings set out here.

As a reminder, the IC50 is the concentration that gives 50% inhibition. A lower IC50 goes with higher potency.

The first assay has as its system MRC5. Description: Cytotoxicity on MRC-5 cells at 3.13 uM. Conditions: Homo sapiens. It counts as functional. A digest of the protocol: (§1)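 MRC-5 human diploid embryonic lung cells seeded at 5 000/well, washed after 24 h, then given 2-fold drug dilutions (25, 12.5, 6.25, 3.13 µM) in RPMI + 5% FCS, final DMSO below 0.5%. Incubated 7 days at 37 °C, 5% CO2. MTT colorimetric read-out, scored as % reduction of absorbance at 540 nm versus untreated controls.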
`COc1ccc2nc3cc(Cl)ccc3c(NCCCN(CCCNc3c4ccc(Cl)cc4nc4ccc(OC)cc34)C(=O)C(CC(=O)O)NC(=O)OC(C)(C)C)c2c1` (stereo not drawn) came in with a cytotoxicity at 3.13 µM of 0%.

For `COc1ccc2nc3cc(Cl)ccc3c(NCCCN(CCCNc3c4ccc(Cl)cc4nc4ccc(OC)cc34)C(=O)CNC(=O)C(C)NC(=O)OC(C)(C)C)c2c1` (stereo not drawn), the cytotoxicity at 3.13 µM was found to be 31%.

In a further assay the test system is Trypanosoma brucei. Description: Percentage of activity against Trypanosoma brucei at 1.56 uM. It counts as functional.
Conditions: not given
A digest of the protocol: (§2)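 Bloodstream-form T. brucei in HMI-9 medium, 10 000 parasites/well, exposed to 12.5, 6.25, 3.13 and 1.56 µM drug for 4 days. Read-out is % inhibition of parasite multiplication. Macrophage toxicity judged on mouse primary peritoneal macrophages.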
With `COc1ccc2nc3cc(Cl)ccc3c(NCCCN(CCCNc3c4ccc(Cl)cc4nc4ccc(OC)cc34)C(=O)C(CC(=O)O)NC(=O)OC(C)(C)C)c2c1` (stereo not drawn), the “Percent inhibition of parasite multiplication” value was found to be 100%.

Regarding `COc1ccc2nc3cc(Cl)ccc3c(NCCCN(CCCNc3c4ccc(Cl)cc4nc4ccc(OC)cc34)C(=O)CNC(=O)C(C)NC(=O)OC(C)(C)C)c2c1` (stereo not drawn), the “Percent inhibition of parasite multiplication” value turned out to be 100%.

The next assay deals with Leishmania infantum. Description: In Vitro evaluation for the percentage of activity towards Leishmania infantum at 12.5 uM Concentration. The format is functional.
Conditions: not given
A digest of the protocol: (§3)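 Starch-stimulated mouse peritoneal macrophages, 30 000/well, infected after 24 h with spleen-derived L. infantum amastigotes (10:1) together with 2-fold drug dilutions (12.5–1.56 µM). Incubated 7 days at 37 °C, 5% CO2. Wright-stained slides scored microscopically as % reduction of total parasite load or of infected macrophages. Uninfected treated cultures judged microscopically for macrophage toxicity.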
Turning to `COc1ccc2nc3cc(Cl)ccc3c(NCCCN(CCCNc3c4ccc(Cl)cc4nc4ccc(OC)cc34)C(=O)C(CC(=O)O)NC(=O)OC(C)(C)C)c2c1` (stereo not drawn), the “Percent inhibition of Leishmania infantum” value is given as 0%.

A further assay has as its system Trypanosoma cruzi. Description: Percentage of activity against Trypanosoma cruzi at 1.56 uM. It counts as functional.
Conditions: not given
The gist of the method: (§4)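 Mouse peritoneal macrophages, 30 000/well, infected after 24 h with about 100 000 T. cruzi trypomastigotes per well plus 2-fold drug dilutions (12.5–1.56 µM). Incubated 4 days at 37 °C, 5% CO2. Methanol-fixed, Giemsa-stained and scored microscopically as % reduction of total parasite load (free trypomastigotes plus intracellular amastigotes) versus untreated controls.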
The compound `COc1ccc2nc3cc(Cl)ccc3c(NCCCN(CCCNc3c4ccc(Cl)cc4nc4ccc(OC)cc34)C(=O)C(CC(=O)O)NC(=O)OC(C)(C)C)c2c1` (stereo not drawn) gave a Parasite load reduction of 0%.

`COc1ccc2nc3cc(Cl)ccc3c(NCCCN(CCCNc3c4ccc(Cl)cc4nc4ccc(OC)cc34)C(=O)CNC(=O)C(C)NC(=O)OC(C)(C)C)c2c1` (stereo not drawn) showed a Parasite load reduction of 0%.

In a further assay the test system is MRC5. Description: Cytotoxicity on MRC-5 cells at 12.5 uM. Conditions: Homo sapiens. The format is functional. The gist of the method: as §1
In the case of `COc1ccc2nc3cc(Cl)ccc3c(NCCCN(CCCNc3c4ccc(Cl)cc4nc4ccc(OC)cc34)C(=O)C(CC(=O)O)NC(=O)OC(C)(C)C)c2c1` (stereo not drawn), the cytotoxicity at 12.5 µM came out at 0%.

On to `COc1ccc2nc3cc(Cl)ccc3c(NCCCN(CCCNc3c4ccc(Cl)cc4nc4ccc(OC)cc34)C(=O)CNC(=O)C(C)NC(=O)OC(C)(C)C)c2c1` (stereo not drawn), for which the cytotoxicity at 12.5 µM was 71%.

The test system of the next assay is Plasmodium falciparum. Description: In vitro sensitivity for Plasmodium falciparum FcB1R. The format is functional, organism-based.
Conditions: not given
The gist of the method: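 Asynchronous P. falciparum cultures in human erythrocytes (0.5% parasitemia, 1% haematocrit) exposed to serially diluted drug for 24 h at 37 °C. [3H]hypoxanthine (0.5 µCi/well) then added for a further 24 h. Uptake compared with drug-free controls on the same plate. IC50 taken from the concentration–response curve, averaged over independent experiments. DMSO ≤0.1%.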
In turn, `COc1ccc2nc3cc(Cl)ccc3c(NCCCN(CCCNc3c4ccc(Cl)cc4nc4ccc(OC)cc34)C(=O)C(CC(=O)O)NC(=O)OC(C)(C)C)c2c1` (stereo not drawn) gave a 50% inhibitory concentration (IC50) of more than 500 nM.

In turn, `COc1ccc2nc3cc(Cl)ccc3c(NCCCN(CCCNc3c4ccc(Cl)cc4nc4ccc(OC)cc34)C(=O)CNC(=O)C(C)NC(=O)OC(C)(C)C)c2c1` (stereo not drawn) registered an IC50 of 440 nM.

The subject of another assay is Trypanosoma brucei. Description: Percentage of activity against Trypanosoma brucei at 12.5 uM. It counts as functional.
Conditions: not given
A digest of the protocol: as §2
With `COc1ccc2nc3cc(Cl)ccc3c(NCCCN(CCCNc3c4ccc(Cl)cc4nc4ccc(OC)cc34)C(=O)C(CC(=O)O)NC(=O)OC(C)(C)C)c2c1` (stereo not drawn), the “Inhibition of parasite multiplication” value is 100%.

The test system of the next assay is Trypanosoma cruzi. Description: Percentage of activity against Trypanosoma cruzi at 12.5 uM. The format is functional.
Conditions: not given
The gist of the method: as §4
With `COc1ccc2nc3cc(Cl)ccc3c(NCCCN(CCCNc3c4ccc(Cl)cc4nc4ccc(OC)cc34)C(=O)C(CC(=O)O)NC(=O)OC(C)(C)C)c2c1` (stereo not drawn), the “T. cruzi parasite load reduction” value is reported as 80%.

In another assay the test system is Trypanosoma brucei. Description: Percentage of activity against Trypanosoma brucei at 3.13 uM. The format is functional.
Conditions: not given
A digest of the protocol: as §2
On to `COc1ccc2nc3cc(Cl)ccc3c(NCCCN(CCCNc3c4ccc(Cl)cc4nc4ccc(OC)cc34)C(=O)C(CC(=O)O)NC(=O)OC(C)(C)C)c2c1` (stereo not drawn), for which the Parasite growth inhibition was 100%.

Consider `COc1ccc2nc3cc(Cl)ccc3c(NCCCN(CCCNc3c4ccc(Cl)cc4nc4ccc(OC)cc34)C(=O)CNC(=O)C(C)NC(=O)OC(C)(C)C)c2c1` (stereo not drawn), for which the Parasite growth inhibition turned out to be 100%.

The test system of another assay is Trypanosoma cruzi. Description: Percentage of activity against Trypanosoma cruzi at 6.25 uM Concentration. The format is functional.
Conditions: not given
A digest of the protocol: as §4
Take `COc1ccc2nc3cc(Cl)ccc3c(NCCCN(CCCNc3c4ccc(Cl)cc4nc4ccc(OC)cc34)C(=O)C(CC(=O)O)NC(=O)OC(C)(C)C)c2c1` (stereo not drawn): the “Reduction of T. cruzi parasite load” value was 0%.

For the compound `COc1ccc2nc3cc(Cl)ccc3c(NCCCN(CCCNc3c4ccc(Cl)cc4nc4ccc(OC)cc34)C(=O)CNC(=O)C(C)NC(=O)OC(C)(C)C)c2c1` (stereo not drawn), the “Reduction of T. cruzi parasite load” value came out at 40%.

The next assay relates to Leishmania infantum. Description: Percentage of activity against Leishmania infantum at 1.56 uM. It counts as functional.
Conditions: not given
The gist of the method:
as §3
For `COc1ccc2nc3cc(Cl)ccc3c(NCCCN(CCCNc3c4ccc(Cl)cc4nc4ccc(OC)cc34)C(=O)C(CC(=O)O)NC(=O)OC(C)(C)C)c2c1` (stereo not drawn), the “Antileishmanial activity (% reduction of parasite load)” value is on record as 0%.

Take `COc1ccc2nc3cc(Cl)ccc3c(NCCCN(CCCNc3c4ccc(Cl)cc4nc4ccc(OC)cc34)C(=O)CNC(=O)C(C)NC(=O)OC(C)(C)C)c2c1` (stereo not drawn): the “Antileishmanial activity (% reduction of parasite load)” value is given as 0%.

For another assay, the system named is Leishmania infantum. Description: Percentage of activity against Leishmania infantum at 12.5 uM Concentration; Toxic upon mouse primary peritoneal macrophages. It counts as functional, organism-based.
Conditions: not given
The gist of the method: as §3
For `COc1ccc2nc3cc(Cl)ccc3c(NCCCN(CCCNc3c4ccc(Cl)cc4nc4ccc(OC)cc34)C(=O)CNC(=O)C(C)NC(=O)OC(C)(C)C)c2c1` (stereo not drawn), the Cytotoxicity result is “Toxic”.

The test system of a further assay is MRC5. Description: Cytotoxicity on MRC-5 cells at 6.25 uM. The note with it: Homo sapiens. The format is functional. A digest of the protocol:
as §1
As for `COc1ccc2nc3cc(Cl)ccc3c(NCCCN(CCCNc3c4ccc(Cl)cc4nc4ccc(OC)cc34)C(=O)C(CC(=O)O)NC(=O)OC(C)(C)C)c2c1` (stereo not drawn), the cytotoxicity at 6.25 µM came out at 0%.

Consider `COc1ccc2nc3cc(Cl)ccc3c(NCCCN(CCCNc3c4ccc(Cl)cc4nc4ccc(OC)cc34)C(=O)CNC(=O)C(C)NC(=O)OC(C)(C)C)c2c1` (stereo not drawn), for which the cytotoxicity at 6.25 µM was found to be 41%.

The next assay deals with Leishmania infantum. Description: Percentage of activity against Leishmania infantum 6.25 uM.
Conditions: not given
The format is functional. The gist of the method:
as §3
As to `COc1ccc2nc3cc(Cl)ccc3c(NCCCN(CCCNc3c4ccc(Cl)cc4nc4ccc(OC)cc34)C(=O)C(CC(=O)O)NC(=O)OC(C)(C)C)c2c1` (stereo not drawn), the “Antileishmanial activity (% reduction of parasite load)” value is listed as 0%.

Another assay concerns Trypanosoma cruzi. Description: Percentage of activity against Trypanosoma cruzi at 12.5 uM; Toxic upon mouse primary peritoneal macrophages.
Conditions: not given
It counts as functional, organism-based. A digest of the protocol:
as §4
Turning to `COc1ccc2nc3cc(Cl)ccc3c(NCCCN(CCCNc3c4ccc(Cl)cc4nc4ccc(OC)cc34)C(=O)CNC(=O)C(C)NC(=O)OC(C)(C)C)c2c1` (stereo not drawn), the Cytotoxicity entry was “Toxic”.

The next assay concerns Trypanosoma cruzi. Description: Percentage of activity against Trypanosoma cruzi at 3.13 uM. It counts as functional.
Conditions: not given
A digest of the protocol: as §4
Take `COc1ccc2nc3cc(Cl)ccc3c(NCCCN(CCCNc3c4ccc(Cl)cc4nc4ccc(OC)cc34)C(=O)C(CC(=O)O)NC(=O)OC(C)(C)C)c2c1` (stereo not drawn): the “Reduction of T. cruzi parasite load” value turned out to be 0%.

`COc1ccc2nc3cc(Cl)ccc3c(NCCCN(CCCNc3c4ccc(Cl)cc4nc4ccc(OC)cc34)C(=O)CNC(=O)C(C)NC(=O)OC(C)(C)C)c2c1` (stereo not drawn): the “Reduction of T. cruzi parasite load” value is recorded as 0%.

For a further assay, the system named is MRC5. Description: Cytotoxicity on MRC-5 cells at 25 uM. The format is functional. Conditions: Homo sapiens. A digest of the protocol: as §1
Regarding `COc1ccc2nc3cc(Cl)ccc3c(NCCCN(CCCNc3c4ccc(Cl)cc4nc4ccc(OC)cc34)C(=O)C(CC(=O)O)NC(=O)OC(C)(C)C)c2c1` (stereo not drawn), the cytotoxicity at 25 µM is 0%.

In turn, `COc1ccc2nc3cc(Cl)ccc3c(NCCCN(CCCNc3c4ccc(Cl)cc4nc4ccc(OC)cc34)C(=O)CNC(=O)C(C)NC(=O)OC(C)(C)C)c2c1` (stereo not drawn) registered a cytotoxicity at 25 µM of 100%.

For the next assay, the system named is Trypanosoma brucei. Description: Percentage of activity against Trypanosoma brucei at 6.25 uM. The format is functional.
Conditions: not given
A digest of the protocol:
as §2
Turning to `COc1ccc2nc3cc(Cl)ccc3c(NCCCN(CCCNc3c4ccc(Cl)cc4nc4ccc(OC)cc34)C(=O)C(CC(=O)O)NC(=O)OC(C)(C)C)c2c1` (stereo not drawn), the “Inhibition of parasite multiplication” value worked out at 100%.

On to `COc1ccc2nc3cc(Cl)ccc3c(NCCCN(CCCNc3c4ccc(Cl)cc4nc4ccc(OC)cc34)C(=O)CNC(=O)C(C)NC(=O)OC(C)(C)C)c2c1` (stereo not drawn), for which the “Inhibition of parasite multiplication” value turned out to be 100%.

For a further assay, the system named is Leishmania infantum. Description: Percentage of activity against Leishmania infantum at 6.25 uM; Toxic upon mouse primary peritoneal macrophages. It counts as functional, organism-based.
Conditions: not given
The gist of the method: as §3
For `COc1ccc2nc3cc(Cl)ccc3c(NCCCN(CCCNc3c4ccc(Cl)cc4nc4ccc(OC)cc34)C(=O)CNC(=O)C(C)NC(=O)OC(C)(C)C)c2c1` (stereo not drawn), the Cytotoxicity result is “Toxic”.

The next assay relates to Leishmania infantum. Description: Percentage of activity against Leishmania infantum at 3.13 uM.
Conditions: not given
It counts as functional. A digest of the protocol:
as §3
On to `COc1ccc2nc3cc(Cl)ccc3c(NCCCN(CCCNc3c4ccc(Cl)cc4nc4ccc(OC)cc34)C(=O)C(CC(=O)O)NC(=O)OC(C)(C)C)c2c1` (stereo not drawn), for which the “Percent antileishmanial activity (reduction of parasite load)” value was 0%.

Take `COc1ccc2nc3cc(Cl)ccc3c(NCCCN(CCCNc3c4ccc(Cl)cc4nc4ccc(OC)cc34)C(=O)CNC(=O)C(C)NC(=O)OC(C)(C)C)c2c1` (stereo not drawn): the “Percent antileishmanial activity (reduction of parasite load)” value is 0%.
